Data published in ChEMBL document CHEMBL1124104, “(Acyloxy)benzophenones and (acyloxy)-4-pyrones. A new class of inhibitors of human neutrophil elastase” (J Med Chem, 1988).

Experiments:
Neutrophil elastase [1] = molecular target: T1, Neutrophil elastase (Homo sapiens, UniProt P08246); assay: Inhibitory activity against human leukocyte elastase; No inhibition at 1x10E-2 M
T1 sequence (P08246 whole entry): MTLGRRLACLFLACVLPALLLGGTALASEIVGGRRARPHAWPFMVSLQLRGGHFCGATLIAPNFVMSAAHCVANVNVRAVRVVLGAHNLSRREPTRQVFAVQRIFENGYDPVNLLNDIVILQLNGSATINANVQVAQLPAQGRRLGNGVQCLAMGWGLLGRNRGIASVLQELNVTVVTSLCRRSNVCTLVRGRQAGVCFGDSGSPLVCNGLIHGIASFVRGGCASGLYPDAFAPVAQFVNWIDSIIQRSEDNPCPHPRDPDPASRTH
How it was run: (§1)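 HLE activity followed as rise in absorbance at 410 nm from nitroanilide release; substrate (methoxysuccinyl)Ala-Ala-Pro-Val nitroanilide at 10⁻⁴ M. Run in 0.2 M Tris, pH 8.0, 30 °C. Inhibitors and substrate dissolved in DMSO, which made up 10% of the final medium. Enzyme titrated to give 0.12 OD unit/min per 10 mm path.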

Neutrophil elastase [2] = molecular target: T1, Neutrophil elastase; assay: Inhibitory activity against human leukocyte elastase at 10e-4 M; how it was run: as §1
Neutrophil elastase [3] = molecular target: T1, Neutrophil elastase; assay: Inhibitory activity against human leukocyte elastase at 10e-6 M
Neutrophil elastase [4] = molecular target: T1, Neutrophil elastase; assay: Inhibitory activity against human leukocyte elastase at 10e-5 M; how it was run: as §1
Neutrophil elastase [5] = molecular target: T1, Neutrophil elastase; assay: Inhibitory activity against human leukocyte elastase at 10e-7 M
[6] = Inhibitory activity against pancreatic elastase; IA = Inactive at 10e-5 M
[7] = Inhibitory activity against Hog pancreatic elastase; IA = Inactive at 10e-5 M; parameters: species or system Sus scrofa
Neutrophil elastase [8] = molecular target: T1, Neutrophil elastase; assay: Inhibitory activity against human leukocyte elastase at 10e-9 M; how it was run: as §1
[9] = molecular target: T2, Neutrophil elastase (Homo sapiens) (UniProt P08246); assay: Inhibitory activity against [14C]-Elastin hydrolysis at 3 uM concentration and 3h.
T2 sequence (whole entry): T1 sequence (P08246 whole entry)
How it was run: (§2)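 Elastase digestion of [¹⁴C]elastin, quantitated by radiolabel release (method of Bielefeld et al.). Substrate, inhibitor and elastase were all present for the whole run, and % inhibition was read at 1, 2 and 3 h.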

[10] = molecular target: T2, Neutrophil elastase (Homo sapiens); assay: Inhibitory activity against [14C]elastin hydrolysis at 3 uM concentration and 2 hr.; how it was run: as §2
[11] = molecular target: T2, Neutrophil elastase (Homo sapiens); assay: Inhibitory activity against [14C]elastin hydrolysis at 3 uM concentration and 1h.; how it was run: as §2
[12] = molecular target: T2, Neutrophil elastase (Homo sapiens); assay: Inhibitory activity against [14C]-Elastin hydrolysis at 2 uM concentration and 2 hr.; how it was run: as §2
[13] = molecular target: T2, Neutrophil elastase (Homo sapiens); assay: Inhibitory activity against [14C]elastin hydrolysis at 1 uM concentration and 2 hr.; how it was run: as §2
[14] = molecular target: T2, Neutrophil elastase (Homo sapiens); assay: Inhibitory activity against [14C]elastin hydrolysis at 2 uM concentration and 1h.; how it was run: as §2
[15] = molecular target: T2, Neutrophil elastase (Homo sapiens); assay: Inhibitory activity against [14C]elastin hydrolysis at 1 uM concentration and 3h.; how it was run: as §2
[16] = molecular target: T2, Neutrophil elastase (Homo sapiens); assay: Inhibitory activity against [14C]elastin hydrolysis at 1 uM concentration and 1h.; how it was run: as §2
[17] = molecular target: T2, Neutrophil elastase (Homo sapiens); assay: Inhibitory activity against [14C]-Elastin hydrolysis at 2 uM concentration and 3h.; how it was run: as §2
Neutrophil elastase [18] = molecular target: T1, Neutrophil elastase; assay: Inhibitory activity against human leukocyte elastase at 10e-8 M
[19] = molecular target: T2, Neutrophil elastase (Homo sapiens); assay: Inhibitory activity against [14C]elastin hydrolysis at 4 uM concentration and 1h.; how it was run: as §2
[20] = molecular target: T2, Neutrophil elastase (Homo sapiens); assay: Inhibitory activity against [14C]elastin hydrolysis at 4 uM concentration and 2 hr.; how it was run: as §2
[21] = Inhibitory activity against pancreatic elastase; A = Inactive at 10e-5 M
Neutrophil elastase [22] = molecular target: T1, Neutrophil elastase; assay: Binding affinity towards human leukocyte elastase at 10e-7 M
[23] = Inhibitory activity against Hog pancreatic elastase; A = Inactive at 10e-5 M; parameters: species or system Sus scrofa
[24] = molecular target: T2, Neutrophil elastase (Homo sapiens); assay: Inhibitory activity against [14C]elastin hydrolysis at 4 uM concentration and 3h.; how it was run: as §2

With `CC1C(=O)Oc2ccc(C(=O)c3ccccc3)cc21` (centres undefined) the IC50 (Neutrophil elastase [1]) was “No inhibition”.
Compound `CCCCCCCCCCCCCCCC(=O)OCc1cc(=O)c(O)co1` has an IC50 (Neutrophil elastase [2]) of 100 µM.
For `CC(C)(C)C(=O)Oc1coc(COC(c2ccccc2)(c2ccccc2)c2ccccc2)cc1=O`, the IC50 (Neutrophil elastase [3]) was 1 µM.
`CC(C(=O)O)c1cc(C(=O)c2ccccc2)ccc1OC(=O)C(C)(C)C` (centres undefined) gave an IC50 (Neutrophil elastase [4]) of 12 µM.
`CC(C)(C)C(=O)Oc1ccc(C(=O)c2ccc(Cl)cc2)cc1` showed an IC50 (Neutrophil elastase [5]) of 0.14 µM.
In the case of `O=C(c1ccccc1)c1ccc(OC(=O)C2CCCCC2)cc1`, the IC50 (Neutrophil elastase [4]) is reported as 20 µM.
With `CCCCCC/C=C/CCCCCCCC(=O)OCc1cc(=O)c(OC(=O)C(C)(C)C)co1` the IC50 [6] was “Not Active”, the IC50 (Neutrophil elastase [5]) was 0.13 µM and the IC50 [7] was “Not Active”.
For `CC(C)(C)C(=O)Oc1ccc(C(=O)c2ccc(O)cc2)cc1`, the IC50 (Neutrophil elastase [3]) was 2.7 µM.
In the case of `CCCCCCCC/C=C/CCCCCCCC(=O)OCc1cc(=O)c(OC(=O)[C@]23C[C@H]4C[C@H](C[C@H](C4)C2)C3)co1`, the IC50 (Neutrophil elastase [4]) is reported as 80 µM.
With `O=C1CCc2cc(C(=O)c3ccccc3)ccc2O1` the IC50 (Neutrophil elastase [1]) was “No inhibition”.
Compound `CC(=O)Oc1ccc(C(=O)c2ccccc2)cc1` has an IC50 (Neutrophil elastase [4]) of 16 µM.
Work on `CC(C)(C)C(=O)OCc1cc(=O)c(OC(=O)C(C)(C)C)co1` yielded an IC50 (Neutrophil elastase [4]) of 36 µM.
For `CC(=O)NC(C)(C)C(=O)Oc1ccc(C(=O)c2ccccc2)cc1`, the IC50 (Neutrophil elastase [4]) was 19 µM.
In the case of `C=C(C)C(=O)Oc1ccc(C(=O)c2ccccc2)cc1`, the IC50 (Neutrophil elastase [8]) is reported as 1.9 µM.
With `CC(C)(C)C(=O)Oc1ccc(S(=O)(=O)c2ccc(O)cc2)cc1` the IC50 (Neutrophil elastase [5]) was 1.8 µM.
Compound `CC(C)(C)C(=O)Oc1cc(C(=O)OCc2cc(=O)c(OC(=O)C(C)(C)C)co2)cc(OC(=O)C(C)(C)C)c1OC(=O)C(C)(C)C` has an inhibition [9] of 31%, an inhibition [10] of 67% and an inhibition [11] of 71%. The IC50 (Neutrophil elastase [5]) was 0.1 µM, the inhibition [12] was 44% and the inhibition [13] was 15%. The inhibition [14] was 58%, the inhibition [15] was 3% and the inhibition [16] was 39%. It also gave an inhibition [17] of 5%.
`CCC(C)CC(=O)Oc1ccc(C(=O)c2ccc(OC(=O)CC(C)CC)cc2OC(=O)CC(C)CC)c(OC(=O)CC(C)CC)c1` (centres undefined) gave an IC50 (Neutrophil elastase [3]) of 1.5 µM.
For `CC(C)(C)C(=O)Oc1ccc(C(O)c2ccc(OC(=O)C(C)(C)C)cc2)cc1`, the IC50 (Neutrophil elastase [3]) was 1.5 µM.
Compound `O=C(c1ccccc1)c1ccc(OC(=O)C2CC2)cc1` has an IC50 (Neutrophil elastase [3]) of 1.4 µM.
For `CCCCCCCCCCCCCCCCCC(=O)OCc1cc(=O)c(OC(=O)C(C)C)co1`, the IC50 (Neutrophil elastase [18]) was 0.072 µM.
With `CCC(=O)Oc1ccc(C(=O)c2ccccc2)cc1` the IC50 (Neutrophil elastase [3]) was 6.2 µM.
Work on `CC(C)(C)C(=O)Oc1ccc(C(=O)OCc2cc(=O)c(OC(=O)C(C)(C)C)co2)c(OC(=O)C(C)(C)C)c1` yielded an inhibition [19] of 93%, an inhibition [20] of 80% and an inhibition [12] of 16%. For the same compound, the IC50 [21] was “Not Active”, the inhibition [13] was 5% and the Ki (Neutrophil elastase [22]) was 0.07 µM. For the same compound, the inhibition [14] was 36%, the inhibition [15] was -1% and the IC50 [23] was “Not Active”. For the same compound, the IC50 (Neutrophil elastase [18]) was 0.027 µM, the inhibition [24] was 54% and the inhibition [16] was 25%. The inhibition [17] was 1%.
In the case of `CC(C)(C)C(=O)Oc1coc(COC(=O)c2ccc(-c3ccccc3)cc2)cc1=O`, the IC50 (Neutrophil elastase [3]) is reported as 1.9 µM.
For `CCCCCCCCCCCCCCCCCCCC(=O)OCc1cc(=O)c(O)co1`, the IC50 (Neutrophil elastase [5]) was 9 µM.
In the case of `CC1Cc2cc(C(=O)c3ccccc3)ccc2OC1=O` (centres undefined), the IC50 (Neutrophil elastase [1]) is reported as “No inhibition”.
`CC(C)(C)C(=O)Oc1ccccc1C(=O)c1ccccc1OC(=O)C(C)(C)C` showed an IC50 (Neutrophil elastase [3]) of 8 µM.
